# Reference: ChEMBL document CHEMBL3232709, “Facile synthesis of benzonitrile/nicotinonitrile based s-triazines as new potential antimycobacterial agents” (Eur J Med Chem, 2014)
# Tests used:
# [1] = system: Mycobacterium tuberculosis; assay: Antimycobacterial activity against Mycobacterium tuberculosis H37Rv assessed as growth inhibition at 6.25 ug/ml measured within 10 days by BACTEC MGIT method; type: functional; details: 240 h
# In short: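 Primary single-concentration screen at 6.25 in MGIT tubes containing modified Middlebrook 7H9 broth. H37Rv inoculum was 10⁴–10⁷ CFU/mL, […]. Incubated at 37 °C in the BACTEC MGIT instrument until positive, read daily from day 2. Fluorescence was judged under UV beside positive control and uninoculated tubes. Result scored as % inhibition.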
# [2] = system: Mycobacterium tuberculosis; assay: Antimycobacterial activity against Mycobacterium tuberculosis H37Rv assessed as growth inhibition […] by Lowenstein-Jensen agar dilution method; type: functional
# In short: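 Test compounds dissolved in DMSO and added to liquid Lowenstein-Jensen medium at 25, 12.5, 6.25, 3.12 and 1.56 dilutions. Medium sterilised by inspissation, then tubes held 37 °C for 24 h. H37Rv (harvested into 0.85% saline) streaked at 5 × 10⁴ bacilli/tube and incubated at 37 °C. Growth checked at 12, 22 and 28 days against medium-only controls. MIC taken as no colonies or <20 colonies.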
# Vero = assay: Cytotoxicity against African green monkey Vero cells assessed as cell viability after 72 hrs by MTT assay; type: cell-based; details: Chlorocebus sabaeus
SMILES,inhibition at 6.25 µg/mL [1] [%],MIC99 [2] [µg/mL],IC50 (Vero) [µg/mL]
CN1CCN(c2nc(Oc3ccc(C#N)cc3)nc(-c3ccc(N4C(=O)CSC4c4ccc(O)cc4)cc3)n2)CC1 (configuration not stated),99,12.5,> 62.5
CN1CCN(c2nc(Oc3ccc(C#N)cn3)nc(-c3ccc(N4C(=O)CSC4c4ccc(F)cc4)cc3)n2)CC1 (configuration not stated),99,6.25,> 62.5
CN1CCN(c2nc(Oc3ccc(C#N)cn3)nc(-c3ccc(N4C(=O)CSC4c4ccc(O)cc4)cc3)n2)CC1 (configuration not stated),99,3.12,> 62.5
CN1CCN(c2nc(Oc3ccc(C#N)cc3)nc(-c3ccc(N4C(=O)CSC4c4ccccc4)cc3)n2)CC1 (configuration not stated),,200,
CO[C@H]1/C=C/O[C@@]2(C)Oc3c(C)c(O)c4c(O)c(c(/C=N/N5CCN(C)CC5)c(O)c4c3C2=O)NC(=O)/C(C)=C\C=C\[C@H](C)[C@H](O)[C@@H](C)[C@@H](O)[C@@H](C)[C@H](OC(C)=O)[C@@H]1C [RIFAMPIN],,0.25,> 62.5
CN1CCN(c2nc(Oc3ccc(C#N)cc3)nc(-c3ccc(N4C(=O)CSC4c4ccc(Br)cc4)cc3)n2)CC1 (configuration not stated),,25,> 62.5
COc1ccc(C2SCC(=O)N2c2ccc(-c3nc(Oc4ccc(C#N)cc4)nc(N4CCN(C)CC4)n3)cc2)cc1 (configuration not stated),,25,> 62.5
CN1CCN(c2nc(Oc3ccc(C#N)cc3)nc(-c3ccc(N4C(=O)CSC4c4ccc(Cl)cc4)cc3)n2)CC1 (configuration not stated),,62.5,
NC(=O)c1cnccn1 [PYRAZINAMIDE],,6.25,> 62.5
CN1CCN(c2nc(Oc3ccc(C#N)cc3)nc(-c3ccc(N4C(=O)CSC4c4ccc([N+](=O)[O-])cc4)cc3)n2)CC1 (configuration not stated),,100,
CC[C@@H](CO)NCCN[C@@H](CC)CO [ETHAMBUTOL],,3.12,> 62.5
NNC(=O)c1ccncc1 [ISONIAZID],,0.2,> 62.5
COc1ccc(C2SCC(=O)N2c2ccc(-c3nc(Oc4ccc(C#N)cn4)nc(N4CCN(C)CC4)n3)cc2)cc1 (configuration not stated),99,6.25,> 62.5
CN1CCN(c2nc(Oc3ccc(C#N)cn3)nc(-c3ccc(N4C(=O)CSC4c4ccc([N+](=O)[O-])cc4)cc3)n2)CC1 (configuration not stated),,100,
CN1CCN(c2nc(Oc3ccc(C#N)cn3)nc(-c3ccc(N4C(=O)CSC4c4ccc(Br)cc4)cc3)n2)CC1 (configuration not stated),,62.5,
CN1CCN(c2nc(Oc3ccc(C#N)cc3)nc(-c3ccc(N4C(=O)CSC4c4ccc(F)cc4)cc3)n2)CC1 (configuration not stated),,100,
CN1CCN(c2nc(Oc3ccc(C#N)cn3)nc(-c3ccc(N4C(=O)CSC4c4ccccc4)cc3)n2)CC1 (configuration not stated),,125,
CN1CCN(c2nc(Oc3ccc(C#N)cn3)nc(-c3ccc(N4C(=O)CSC4c4ccc(Cl)cc4)cc3)n2)CC1 (configuration not stated),,100,
